How the values were obtained:
[1] = system: KB; test: Cytotoxicity against human KB cells; format: functional; details: read-out: ED50 (the source's name)
How it was run: (§1)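 Cultured human cancer lines and murine P-388 cells. Complete dose-response data from at least five concentrations of test substance, each tested in duplicate.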

[2] = system: HL-60; test: Induction of cell differentiation in human HL60 cells assessed as alpha naphthyl esterase activity at 15.4 uM after 4 days; format: functional
How it was run: (§2)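 HL-60 cells in RPMI 1640 with 5% heat-inactivated calf serum at 37° under 5% CO2. Log-phase cells diluted to 1.2×10^5 cells/ml and preincubated 18 h, then samples added in DMSO (final 0.1%, DMSO controls). Cells scored after 4 days.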

[3] = system: HL-60; test: Induction of terminal cell differentiation in human HL60 cells assessed as inhibition of [3H]thymidine incorporation at 3.8 uM after 4 days; format: functional; design: scale not given: the % may be the effect or the level left
How it was run: (§3)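 HL-60 cells were kept in RPMI 1640 with 5% heat-inactivated calf serum and penicillin/streptomycin at 37° under 5% CO2. Log-phase cells were diluted to 1.2×10^5 cells/ml and preincubated 18 h. Samples were added in DMSO (final 0.1%; vehicle controls matched) for 4 days. Aliquots then got 0.5 μCi/ml [3H]thymidine for 16 h more, were harvested and scintillation-counted. % incorporation per 10^6 cells = sample DPM / DMSO-control DPM.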

[4] = system: Lu1; test: Cytotoxicity against human Lu1 cells; format: functional; details: read-out: ED50 (the source's name); how it was run: as §1
[5] = system: HL-60; test: Induction of terminal cell differentiation in human HL60 cells assessed as naphthol AS-D chloroacetate esterase activity at 15.4 uM after 4 days; format: functional
How it was run: (§4)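 HL-60 cells were grown in RPMI 1640 with 5% heat-inactivated calf serum at 37°, 5% CO2. They were diluted to 1.2×10^5 cells/ml, preincubated 18 h, then exposed 4 days to DMSO-dissolved samples (final DMSO 0.1%, matched vehicle controls). Specific esterase (naphthol AS-D chloroacetate) was scored cytochemically with a commercial kit as the percentage of differentiated cells.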

[6] = system: HL-60; test: Induction of cell differentiation in human HL60 cells assessed as alpha naphthyl esterase activity at 7.7 uM after 4 days; format: functional; how it was run: as §2
[7] = system: HL-60; test: Induction of terminal cell differentiation in human HL60 cells assessed as cell viability at 7.7 uM by trypan blue exclusion method; format: functional; details: read-out: Activity
How it was run: (§5)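 HL-60 cells preincubated 18 h at 1.2×10^5 cells/ml, then exposed 4 days to samples in DMSO (final 0.1%). Viability by trypan blue exclusion: viable/(viable+dead)×100. Cell counts also taken after 4 days.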

[8] = system: HL-60; test: Induction of terminal cell differentiation in human HL60 cells at 30.7 uM after 4 days by NBT reduction assay; format: functional
How it was run: (§6)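 Log-phase HL-60 cells (RPMI 1640, 5% heat-inactivated calf serum, 37°, 5% CO2) were diluted to 1.2×10^5 cells/ml, preincubated 18 h, then treated 4 days with samples in DMSO (final 0.1%; DMSO controls). 10^6 cells were mixed 1:1 with fresh PBS holding 2 mg/ml NBT and 5 μg/ml TPA, 1 h at 37°. Formazan-positive cells were counted microscopically as % NBT-positive.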

[9] = system: HL-60; test: Induction of terminal cell differentiation in human HL60 cells assessed as inhibition of [3H]thymidine incorporation at 7.7 uM after 4 days; format: functional; design: scale not given: the % may be the effect or the level left; how it was run: as §3
[10] = system: HL-60; test: Induction of terminal cell differentiation in human HL60 cells assessed as cell viability at 61.5 uM by trypan blue exclusion method; format: functional; details: read-out: Activity; how it was run: as §5
[11] = system: HL-60; test: Induction of terminal cell differentiation in human HL60 cells at 7.7 uM after 4 days by NBT reduction assay; format: functional; how it was run: as §6
[12] = system: HL-60; test: Induction of terminal cell differentiation in human HL60 cells assessed as inhibition of [3H]thymidine incorporation at 61.5 uM after 4 days; format: functional; design: scale not given: the % may be the effect or the level left; how it was run: as §3
[13] = system: HL-60; test: Induction of terminal cell differentiation in human HL60 cells assessed as inhibition of [3H]thymidine incorporation at 30.7 uM after 4 days; format: functional; design: scale not given: the % may be the effect or the level left; how it was run: as §3
[14] = system: HL-60; test: Induction of terminal cell differentiation in human HL60 cells assessed as cell viability at 30.7 uM by trypan blue exclusion method; format: functional; details: read-out: Activity; how it was run: as §5
[15] = system: HL-60; test: Induction of terminal cell differentiation in human HL60 cells assessed as naphthol AS-D chloroacetate esterase activity at 7.7 uM after 4 days; format: functional; how it was run: as §4
[16] = Cytotoxicity against human multidrug-resistant KBV1 cells in absence of vinblastine; format: functional; details: KB-V1, read-out: ED50 (the source's name); how it was run: as §1
[17] = Cytotoxicity against human BC1 cells; format: functional; details: read-out: ED50 (the source's name); how it was run: as §1
[18] = Cytotoxicity against human U373 cells; format: functional, U-373MG ATCC; details: U373 MG, read-out: ED50; how it was run: as §1
[19] = system: HL-60; test: Induction of terminal cell differentiation in human HL60 cells assessed as inhibition of [3H]thymidine incorporation at 15.4 uM after 4 days; format: functional; design: scale not given: the % may be the effect or the level left; how it was run: as §3
[20] = system: HL-60; test: Induction of cell differentiation in human HL60 cells assessed as alpha naphthyl esterase activity at 30.7 uM after 4 days; format: functional; how it was run: as §2
[21] = system: Col2; test: Cytotoxicity against human Col2 cells; format: functional; details: read-out: ED50 (the source's name); how it was run: as §1
[22] = system: HL-60; test: Induction of terminal cell differentiation in human HL60 cells assessed as cell viability at 15.4 uM by trypan blue exclusion method; format: functional; details: read-out: Activity; how it was run: as §5
[23] = system: LNCaP; test: Cytotoxicity against human LNCAP cells; format: functional; details: read-out: ED50; how it was run: as §1
[24] = system: HL-60; test: Induction of terminal cell differentiation in human HL60 cells assessed as cell viability at 3.8 uM by trypan blue exclusion method; format: functional; details: read-out: Activity; how it was run: as §5
[25] = Antiplatelet activity against rabbit platelet assessed as inhibition of collagen-induced platelet aggregation at 100 ug/ml; format: functional; details: Oryctolagus cuniculus
[26] = system: HL-60; test: Induction of terminal cell differentiation in human HL60 cells assessed as naphthol AS-D chloroacetate esterase activity at 3.8 uM after 4 days; format: functional; how it was run: as §4
[27] = system: HL-60; test: Induction of cell differentiation in human HL60 cells assessed as alpha naphthyl esterase activity at 61.5 uM after 4 days; format: functional; how it was run: as §2
[28] = system: HL-60; test: Induction of terminal cell differentiation in human HL60 cells assessed as naphthol AS-D chloroacetate esterase activity at 61.5 uM after 4 days; format: functional; how it was run: as §4
[29] = system: P388; test: Cytotoxicity against mouse P388 cells; format: functional; details: read-out: ED50 (the source's name); how it was run: as §1
[30] = system: ZR-75-1; test: Cytotoxicity against human ZR-75-1 cells; format: functional; details: ZR-75-1, read-out: ED50; how it was run: as §1
[31] = system: HL-60; test: Induction of cell differentiation in human HL60 cells assessed as alpha naphthyl esterase activity at 3.8 uM after 4 days; format: functional; how it was run: as §2
[32] = Antiplatelet activity against rabbit platelet assessed as inhibition of platelet activating factor-induced platelet aggregation at 100 ug/ml; format: functional; details: Oryctolagus cuniculus
[33] = Antiplatelet activity against rabbit platelet assessed as inhibition of arachidonic acid-induced platelet aggregation at 100 ug/ml; format: functional; details: Oryctolagus cuniculus
[34] = system: HL-60; test: Induction of terminal cell differentiation in human HL60 cells at 61.5 uM after 4 days by NBT reduction assay; format: functional; how it was run: as §6
[35] = system: HL-60; test: Induction of terminal cell differentiation in human HL60 cells at 3.8 uM after 4 days by NBT reduction assay; format: functional; how it was run: as §6
[36] = system: A-431; test: Cytotoxicity against human A431 cells; format: functional; details: read-out: ED50 (the source's name); how it was run: as §1
[37] = system: HT-1080; test: Cytotoxicity against human HT1080 cells; format: functional; details: read-out: ED50 (the source's name); how it was run: as §1
[38] = system: HL-60; test: Induction of terminal cell differentiation in human HL60 cells assessed as naphthol AS-D chloroacetate esterase activity at 30.7 uM after 4 days; format: functional; how it was run: as §4
[39] = system: SK-MEL; test: Cytotoxicity against human SK-MEL cells; format: functional; details: read-out: ED50 (the source's name); how it was run: as §1
[40] = Cytotoxicity against human multidrug-resistant KBV1 cells in presence of vinblastine; format: functional; details: KB-V1, read-out: ED50 (the source's name); how it was run: as §1
[41] = system: HL-60; test: Induction of terminal cell differentiation in human HL60 cells at 15.4 uM after 4 days by NBT reduction assay; format: functional; how it was run: as §6

CC(C)C(=O)CCC1(C)C=Cc2c(c3ccccc3n(C)c2=O)O1 (stereo unspecified)
EC50 [1]: 46.4 µM | Activity [2]: 5.5% | Activity [3]: 0% | EC50 [4]: > 60 µM | Activity [5]: 8% | Activity [6]: 5% | viability at 7.7 µM [7]: 98% | Activity [8]: 9.9% | Activity [9]: 0% | viability at 61.5 µM [10]: 85% | Activity [11]: 4.5% | Activity [12]: 31.6% | Activity [13]: 0% | viability at 30.7 µM [14]: 96% | Activity [15]: 6.5% | EC50 [16]: 24.3 µM | EC50 [17]: > 60 µM | EC50 [18]: > 60 µM | Activity [19]: 0% | Activity [20]: 12.22% | EC50 [21]: > 60 µM | viability at 15.4 µM [22]: 98% | EC50 [23]: > 60 µM | viability at 3.8 µM [24]: 97% | inhibition at 100 µg/mL [25]: 83.9% | Activity [26]: 5.5% | Activity [27]: 48.9% | Activity [28]: 5% | EC50 [29]: 9.8 µM | EC50 [30]: 11.1 µM | Activity [31]: 5% | inhibition at 100 µg/mL [32]: 100% | inhibition at 100 µg/mL [33]: 100% | Activity [34]: 53.1% | Activity [35]: 5.5% | EC50 [36]: > 60 µM | EC50 [37]: > 60 µM | Activity [38]: 9.4% | EC50 [39]: 36.6 µM | EC50 [40]: 4 µM | Activity [41]: 8%
